Experimental data as given in ChEMBL document CHEMBL4177546, “Development of a Selective Inhibitor of Protein Arginine Deiminase 2” (J Med Chem, 2017).

Columns and labels:
[1] = molecular target: Protein-arginine deiminase type-4 (Homo sapiens) (UniProt Q9UM07); experiment: Ratio of Kinact to Ki for recombinant full length N-terminal GST-tagged human PAD4 expressed in Escherichia coli Rosetta cells preincubated for 10 mins followed by BAEE substrate addition measured after 15 mins by COLDER assay
Protein-arginine deiminase type-4 (Homo sapiens), sequence (Q9UM07 whole entry): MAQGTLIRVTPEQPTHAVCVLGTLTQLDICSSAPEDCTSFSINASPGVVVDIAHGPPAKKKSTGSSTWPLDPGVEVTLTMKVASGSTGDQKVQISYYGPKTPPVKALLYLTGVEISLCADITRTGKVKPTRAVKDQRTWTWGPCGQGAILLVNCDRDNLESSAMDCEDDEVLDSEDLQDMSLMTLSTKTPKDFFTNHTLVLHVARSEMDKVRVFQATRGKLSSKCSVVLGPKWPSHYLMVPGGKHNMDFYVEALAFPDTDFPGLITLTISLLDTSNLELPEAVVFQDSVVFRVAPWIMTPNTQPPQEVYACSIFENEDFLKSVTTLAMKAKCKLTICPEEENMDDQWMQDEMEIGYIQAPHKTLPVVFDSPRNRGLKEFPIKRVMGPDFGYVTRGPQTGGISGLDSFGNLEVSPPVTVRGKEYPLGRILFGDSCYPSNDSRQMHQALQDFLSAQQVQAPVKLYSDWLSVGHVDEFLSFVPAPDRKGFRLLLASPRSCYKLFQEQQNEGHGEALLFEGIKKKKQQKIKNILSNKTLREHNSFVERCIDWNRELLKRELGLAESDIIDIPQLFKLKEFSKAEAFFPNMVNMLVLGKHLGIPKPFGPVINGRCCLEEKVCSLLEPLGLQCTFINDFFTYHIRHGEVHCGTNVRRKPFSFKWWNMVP
In short: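 Enzyme at 2.0 μM (PAD1, PAD2, PAD4) or 5.0 μM (PAD3) incubated at 37 °C with various inhibitor concentrations in 50 mM HEPES, 10 mM CaCl₂, 2 mM DTT, pH 7.6. Timed aliquots moved into substrate mix: 10 mM BAEE, or 10 mM BAA for PAD3. Selectivity ratios taken from these values.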

[2] = molecular target: T1, Protein-arginine deiminase type-2 (Homo sapiens, UniProt Q9Y2J8); experiment: Binding affinity to human PAD2 expressed in HEK293T cells assessed as protein occupancy preincubated for 15 mins followed by ionomycin addition measured after 1 hr in presence of CaCl2 by RIBFA probe based SDS-PAGE analysis; format: cell-based
T1 sequence (Q9Y2J8 whole entry): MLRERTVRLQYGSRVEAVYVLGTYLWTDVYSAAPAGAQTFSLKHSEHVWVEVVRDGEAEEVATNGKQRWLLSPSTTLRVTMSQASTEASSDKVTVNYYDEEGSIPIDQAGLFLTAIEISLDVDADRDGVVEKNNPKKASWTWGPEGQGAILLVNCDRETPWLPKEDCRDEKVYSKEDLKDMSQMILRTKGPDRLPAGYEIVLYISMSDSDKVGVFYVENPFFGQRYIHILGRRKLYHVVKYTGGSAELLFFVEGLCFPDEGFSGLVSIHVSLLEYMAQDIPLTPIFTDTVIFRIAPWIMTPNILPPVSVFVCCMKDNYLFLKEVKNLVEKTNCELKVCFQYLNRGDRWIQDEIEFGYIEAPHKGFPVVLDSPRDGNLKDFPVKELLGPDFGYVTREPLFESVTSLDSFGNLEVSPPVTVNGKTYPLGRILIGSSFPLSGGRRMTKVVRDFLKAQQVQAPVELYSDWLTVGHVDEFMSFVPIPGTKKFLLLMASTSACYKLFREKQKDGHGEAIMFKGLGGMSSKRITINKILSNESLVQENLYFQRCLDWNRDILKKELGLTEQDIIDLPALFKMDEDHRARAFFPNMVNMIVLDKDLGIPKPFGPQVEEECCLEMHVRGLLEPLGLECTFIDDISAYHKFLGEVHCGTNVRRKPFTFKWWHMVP
In short: (§1)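 Adherent HEK293T/PAD2 cells at 80–90% confluence in HBS with 2 mM CaCl₂ at 37 °C. Inhibitor (in DMSO) added for 15 min, then ionomycin (0.5 μM final) for 1 h. Cells washed and lysed in 1% Triton X-100. Lysate (2 μg/μL) labelled with RIBFA probe (2 μM) plus 2 mM CaCl₂ for 1 h at 37 °C. PAD2 occupancy expressed relative to DMSO control.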

[3] = molecular target: T1, Protein-arginine deiminase type-2; experiment: Binding affinity to human PAD2 expressed in HEK293T cells assessed as protein occupancy at 25 uM preincubated for 15 mins followed by ionomycin addition measured after 1 hr in presence of CaCl2 by RIBFA probe based SDS-PAGE analysis relative to control; format: cell-based
In short: as §1, with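 “37 °C. Gel resolved and fluorescence scanned (~546/579 nm). PAD2 occupancy” for “37 °C. PAD2 occupancy”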

[4] = molecular target: T1, Protein-arginine deiminase type-2; experiment: Binding affinity to human PAD2 expressed in HEK293T cells assessed as decrease in histone H3 citrulination incubated for 3 hrs in presence of ionomycin/CaCl2 by SDS-PAGE analysis; format: cell-based
In short: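 HEK293T stably overexpressing human PAD2, 4 × 10⁵ cells in HBS, given ionomycin (10 μM), CaCl₂ (1 mM) and varying inhibitor concentrations (1% DMSO) for 3 h. Lysed with 1% Triton X-100 and sonicated at 0 °C. 1 μg protein run on SDS-PAGE, western blotted with antibodies to histone H3 and to citrullinated H3 (Cit 2,8,17), and imaged on Licor. EC50 taken from CitH3 intensity.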

[5] = Safety index, ratio of compound EC50 to BB-Cl-amide EC50 for cytotoxicity against HEK293T cells; format: cell-based, HEK-293T; conditions: human, read-out: Ratio EC50
[6] = species: Homo sapiens; experiment: Selectivity ratio of Kinact/Ki for recombinant His6-tagged PAD1 (unknown origin) to Kinact/Ki for recombinant full length N-terminal GST-tagged human PAD4 expressed in Escherichia coli Rosetta cells
In short: (§2)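 Enzyme at 2.0 μM (PAD1, PAD2, PAD4) or 5.0 μM (PAD3) incubated at 37 °C with various inhibitor concentrations in 50 mM HEPES, 10 mM CaCl₂, 2 mM DTT, pH 7.6. Timed aliquots moved into substrate mix: 10 mM BAEE, or 10 mM BAA for PAD3. […] Selectivity ratios taken from these values.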

[7] = species: Homo sapiens; experiment: Selectivity ratio of Kinact/Ki for recombinant human PAD2 expressed in Escherichia coli BL21(DE3)pLysS cells to Kinact/Ki for recombinant full length N-terminal GST-tagged human PAD4 expressed in Escherichia coli Rosetta cells; in short: as §2
[8] = species: Homo sapiens; experiment: Selectivity ratio of Kinact/Ki for recombinant His6-tagged PAD3 (unknown origin) to Kinact/Ki for recombinant full length N-terminal GST-tagged human PAD4 expressed in Escherichia coli Rosetta cells; in short: as §2
[9] = species: Homo sapiens; experiment: Selectivity ratio of Kinact/Ki for recombinant His6-tagged PAD1 (unknown origin) to Kinact/Ki for recombinant His6-tagged PAD3 (unknown origin); in short: as §2
[10] = species: Homo sapiens; experiment: Selectivity ratio of Kinact/Ki for recombinant human PAD2 expressed in Escherichia coli BL21(DE3)pLysS to Kinact/Ki for recombinant His6-tagged PAD3 (unknown origin); in short: as §2
[11] = species: Homo sapiens; experiment: Selectivity ratio of Kinact/Ki for recombinant full length N-terminal GST-tagged human PAD4 expressed in Escherichia coli Rosetta to Kinact/Ki for recombinant His6-tagged PAD3 (unknown origin); in short: as §2
[12] = species: Homo sapiens; experiment: Selectivity ratio of Kinact/Ki for recombinant human PAD2 expressed in Escherichia coli BL21(DE3)pLysS cells to Kinact/Ki for recombinant His6-tagged PAD1 (unknown origin); in short: as §2
[13] = species: Homo sapiens; experiment: Selectivity ratio of Kinact/Ki for recombinant His6-tagged PAD1 (unknown origin) to Kinact/Ki for recombinant human PAD2 expressed in Escherichia coli BL21(DE3)pLysS cells; in short: as §2
[14] = species: Homo sapiens; experiment: Selectivity ratio of Kinact/Ki for recombinant His6-tagged PAD3 (unknown origin) to Kinact/Ki for recombinant human PAD2 expressed in Escherichia coli BL21(DE3)pLysS cells; in short: as §2
[15] = species: Homo sapiens; experiment: Selectivity ratio of Kinact/Ki for recombinant full length N-terminal GST-tagged human PAD4 expressed in Escherichia coli Rosetta cells to Kinact/Ki for recombinant human PAD2 expressed in Escherichia coli BL21(DE3)pLysS cells; in short: as §2

In the case of `N=C(CF)NCCC[C@H](NC(=O)c1ccc(-c2ccccc2)cc1)c1nc2ccccc2[nH]1`, the Ratio [1] is reported as 3750 M⁻¹ min⁻¹ and the EC50 [2] is reported as 20.6 µM.

With `CCn1c([C@H](CCCNC(=N)CF)NC(=O)c2cccc3c2C(=O)NC3)nc2c(OC)cccc21` the EC50 [2] was 7.6 µM, the Activity [3] was > 60% and the EC50 [4] was 2.4 µM. For the same molecule, the selectivity ratio [5] was > 30, the Selectivity ratio [6] was 38 and the Selectivity ratio [7] was 32. The Selectivity ratio [8] was 1.

With `CCn1c([C@H](CCCNC(=N)CF)NC(=O)c2cccc3c2C(=O)NC3)nc2ccccc21` the Selectivity ratio [7] was 33, the Selectivity ratio [9] was 37 and the Selectivity ratio [10] was 56. For the same molecule, the Selectivity ratio [11] was 1.7 and the Selectivity ratio [12] was 2.

In the case of `COc1cccc2c1nc([C@H](CCCNC(=N)CF)NC(=O)c1cccc3c1C(=O)N(C(C)C)C3)n2C`, the Activity [3] is reported as < 37%, the Selectivity ratio [9] is reported as 32 and the Selectivity ratio [10] is reported as 58. The Selectivity ratio [11] was 2.6.

For `CCN1Cc2cccc(C(=O)N[C@@H](CCCNC(=N)CF)c3nc4ccccc4[nH]3)c2C1=O`, the Selectivity ratio [13] was 3.4, the Selectivity ratio [14] was 1 and the Selectivity ratio [15] was 1.

With `N=C(CF)NCCC[C@H](NC(=O)c1ccccc1C(=O)O)c1nc2ccccc2[nH]1` the Selectivity ratio [13] was 11, the Selectivity ratio [14] was 4.3 and the Selectivity ratio [15] was 16.

For `N=C(CCl)NCCC[C@H](NC(=O)c1ccccc1C(=O)O)c1nc2ccccc2[nH]1`, the Selectivity ratio [13] was 8.3, the Selectivity ratio [14] was 6.2 and the Selectivity ratio [15] was 9.

`CCN1Cc2cccc(C(=O)N[C@@H](CCCNC(=N)CF)c3nc4ccccc4n3CC)c2C1=O` gave a Selectivity ratio [6] of 19, a Selectivity ratio [7] of 33 and a Selectivity ratio [8] of 1. The Selectivity ratio [12] was 2.

For `COc1ccc2c(c1)nc([C@H](CCCNC(=N)CF)NC(=O)c1cccc3c1C(=O)NC3)n2C`, the EC50 [2] was 5.9 µM, the Activity [3] was > 60% and the EC50 [4] was 2.1 µM. For the same molecule, the selectivity ratio [5] was > 30, the Selectivity ratio [9] was 121 and the Selectivity ratio [10] was 114. The Selectivity ratio [11] was 1.2.

With `COc1cccc2c1nc([C@H](CCCNC(=N)CF)NC(=O)c1cccc3c1C(=O)NC3)n2C` the EC50 [2] was 9.5 µM, the Activity [3] was > 60% and the EC50 [4] was 0.4 µM. The selectivity ratio [5] was > 30, the Selectivity ratio [7] was 15 and the Selectivity ratio [9] was 29. It also gave a Selectivity ratio [10] of 47, a Selectivity ratio [11] of 3.2 and a Selectivity ratio [12] of 1.6.

In the case of `CCN1Cc2cccc(C(=O)N[C@@H](CCCNC(=N)CF)c3nc4c(OC)cccc4n3C)c2C1=O`, the Activity [3] is reported as < 37%, the Selectivity ratio [6] is reported as 16 and the Selectivity ratio [7] is reported as 85. For the same molecule, the Selectivity ratio [8] was 1, the Selectivity ratio [10] was 85 and the Selectivity ratio [12] was 5.

With `CCOc1cccc2c1nc([C@H](CCCNC(=N)CF)NC(=O)c1cccc3c1C(=O)NC3)n2C` the EC50 [2] was 8.3 µM, the Activity [3] was > 60% and the EC50 [4] was 2.7 µM. For the same molecule, the selectivity ratio [5] was > 30, the Selectivity ratio [6] was 65 and the Selectivity ratio [7] was 95. It also gave a Selectivity ratio [8] of 1.2 and a Selectivity ratio [10] of 79.
